Source: PubChem BioAssay
Dynein cargo inh: inhibitors of GR-EGFP nuclear translocation, primary screen, dynein cargo transport inhibitor project, imaging, high-content, 3617.4 mouse cells | test concentration mostly 20 µM; stimulated with dexamethasone, 1 µM; hits give low values | z-score, hits read low | 220,000 tested, 0.47% active | AID 1381, 2008;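 active = plate z-score of nuclear minus cytoplasmic receptor signal below a set negative limit, without overly bright fluorescence or cell loss, cut at about -3.5 in these data, passing the limit was not always enough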;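 also: z-score of nuclear minus cytoplasmic ring GR-EGFP intensity difference per well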
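Buffer or medium: Induction medium lacking tetracycline, stripped serum | Also added: Dexamethasone agonist, 1.0 µM final, for 30 min | Timing: 48 h induction, 1 h compound, 30 min dex at 37 °C | Detection: Formaldehyde fixation, Hoechst nuclear stain, 10x automated fluorescence imaging | Measure: Nuclear versus cytoplasmic GR-EGFP signal, averaged per well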
CHOP inh: inhibitors of CHOP promoter induction, primary screen, cell-based, unfolded protein response, luciferase reporter | inhibition, % at 10 µM | AID 2732, 2010 | 220,000 tested, 3.8% active | CHO-K1 CHOP-promoter luciferase, tunicamycin-induced, 15-18 h;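 active = compounds that reduced the stress-induced luciferase reporter signal by more than about 70% of percent inhibition, limit read from the data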;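 also: 0% = tunicamycin plus vehicle and 100% = wells without tunicamycin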
MT stabilizer: microtubule stabilizers in HeLa cells, primary screen, imaging, high-content imaging. % tubulin-high responders, % at 10 µM. HeLa tubulin immunostaining HCS, 24 h; share of cells brighter than vehicle mean+2SD. 200,000 tested, 0.83% active;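 active = plate Z-score above 3 for both tubulin-high and condensed-nucleus cell shares, with cell loss under 80%, at 10 µM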;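 also: anti alpha tubulin signal scored within the nucleus-defined area of each cell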
Lmaj promast: Leishmania major promastigote growth inhibition, primary screen | inhibition, % at 10 µM | Leishmania major promastigotes, resazurin fluorescence viability | 200,000 tested, 9% active; in the data active = inhibition above about 50%;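 also: promastigotes grown with compound for 44 hours at 28 °C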
Autophagy HCS: autophagy modulators in MEF cells, primary screen, imaging, high-content, MEF GFP-LC3; MEF GFP-LC3 puncta imaging; test concentration mostly 10 µM; calls only at 10 µM (by protocol); 190,000 tested, 0.98% active; AID 463193, 2010;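 active = percentage of spot-positive cells more than 3 SD above its plate mean, without a fluorescence outlier flag or 80% toxicity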;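 also: spot-positive cell cutoff set from DMSO-treated cells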
bCat nuc transl: modulators of beta-catenin nuclear translocation, primary screen, imaging, HeLa cells, immunofluorescence, high-content | nuclear translocation activity, % at 5 µM | 190,000 tested, 0.3% active;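 active = nuclear translocation activity above 50% at 5 µM, with a well cell count of 50 or more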;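 also: per-cell ratio of nuclear to cytoplasmic median beta-catenin stain intensity; plate controls were DMSO negative control for no effect and GSK-3 inhibitor IX positive control for full effect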
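test system = HeLa cells, endogenous beta-catenin | dosing = single 5 µM dose plus 0.02–20 µM confirmation series | times = compound treatment 24 h, 37°C, 5% CO2 | technique = beta-catenin immunofluorescence imaging with DAPI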
The depositor's hits bear a star. Only some compounds are listed: those with a hit (about 12% of all), similar ones and a draw of the others.

Screening COc1ccccc1OCCCn1cc(C=O)c2ccccc21 returned Dynein cargo inh -0.702, CHOP inh -6.7, MT stabilizer 3.9, Lmaj promast 3.9, Autophagy HCS inactive and bCat nuc transl 1.6.
`Brc1ccc2c(c1)C(OC1CN3CCC1CC3)c1ccccc1CS2` (stereo unspecified) gave Dynein cargo inh 3.83, CHOP inh 63.2, MT stabilizer 4.2, Lmaj promast 100.3*, Autophagy HCS inactive and bCat nuc transl 5.3.
`Cc1nc2cc(F)ccc2n1C1CCN(Cc2nnnn2CCc2ccccc2)CC1` gave Dynein cargo inh -0.644, CHOP inh 13.8, MT stabilizer 2.3, Lmaj promast 31.7, Autophagy HCS inactive and bCat nuc transl -5.1.
For CCC(=Nc1ccc2c(c1)CCC2)c1c(O)n(C2CCCCC2)c(=O)[nH]c1=O the results were Dynein cargo inh -0.408, CHOP inh 76.1*, MT stabilizer 8.0, Lmaj promast 42.9, Autophagy HCS inactive and bCat nuc transl -1.7.
O=C(C1CC(=O)N(c2ccc(F)c(Cl)c2)C1)N1CCC2(CC1)OCCO2 (stereo unspecified) was read as Dynein cargo inh 0.0836, CHOP inh -10.6, MT stabilizer 1.0, Lmaj promast 10.0, Autophagy HCS inactive and bCat nuc transl -0.4.
Cc1nc2cc(C(F)(F)F)ccc2n1C1CCN(Cc2nnnn2CCc2ccccc2)CC1 was read as Dynein cargo inh -0.22, CHOP inh 40.9, MT stabilizer 3.6, Lmaj promast 98.3*, Autophagy HCS inactive and bCat nuc transl -2.8.
`Cc1ccccc1OCCN=Cc1c(O)n(C)c(=O)n(C)c1=O` gave Dynein cargo inh -0.337, CHOP inh 7.0, MT stabilizer 2.9, Lmaj promast 2.0, Autophagy HCS inactive and bCat nuc transl -1.0.
`CCC(C#N)(CC)P(=S)(c1ccccc1)c1ccccc1` gave Dynein cargo inh 0.7, CHOP inh 53.0, MT stabilizer 3.9, Lmaj promast 99.6*, Autophagy HCS inactive and bCat nuc transl -2.7.
CN1CCC(N(C)c2nc(-c3ccccc3)nc3ccccc23)CC1 was read as Dynein cargo inh 3.46, CHOP inh -4.5, MT stabilizer 2.8, Lmaj promast 100.5*, Autophagy HCS inactive and bCat nuc transl 0.8.
CS(=O)(=O)N1CCN(C(=N)N[N+](=O)[O-])CC1 was read as Dynein cargo inh 0.036, CHOP inh 7.2, MT stabilizer 3.5, Lmaj promast -3.6, Autophagy HCS inactive and bCat nuc transl 0.4.
For O=C(O)C1C2c3ccccc3C(c3ccccc32)C1C(=O)Nc1ccccc1 (stereo unspecified) the results were Dynein cargo inh 0.603, CHOP inh -15.6, MT stabilizer 1.4, Lmaj promast 73.2*, Autophagy HCS inactive and bCat nuc transl -0.5.
For FC(F)(F)c1ccc2c(c1)nnn2C1CCN(Cc2nnnn2Cc2ccccc2)CC1 the results were Dynein cargo inh -1.06, CHOP inh 88.2*, MT stabilizer 3.1, Lmaj promast -1.4, Autophagy HCS inactive and bCat nuc transl 0.7.
For O=C(c1ccc2c(c1)ncn2C1CCCCCC1)N1CCC2(CC1)OCCO2 the results were Dynein cargo inh -0.184, MT stabilizer 5.8, Lmaj promast -5.1, Autophagy HCS inactive and bCat nuc transl 4.1.
Screening Cc1ccc(Cn2nnnc2CN2CCC(n3nnc4cc(C(F)(F)F)ccc43)CC2)cc1 returned Dynein cargo inh -0.537, CHOP inh 55.6, MT stabilizer 1.9, Lmaj promast 53.2*, Autophagy HCS inactive and bCat nuc transl -3.4.
Screening COc1ccc(-n2cnc3cc(C(=O)N4CCC5(CC4)OCCO5)ccc32)cc1 returned Dynein cargo inh -0.792, CHOP inh 33.9, MT stabilizer 12.5*, Lmaj promast -0.9, Autophagy HCS inactive and bCat nuc transl 31.9.
`Cc1nn(Cc2ccccc2)c(C)c1C=C1C(=O)NC(=O)NC1=O` gave Dynein cargo inh -0.604, CHOP inh 3.6, MT stabilizer 2.0, Lmaj promast 57.7* and Autophagy HCS inactive.
Screening O=Cc1cn(CCCOc2ccccc2)c2ccccc12 returned Dynein cargo inh -0.535, CHOP inh 26.7, MT stabilizer 3.4, Lmaj promast 65.8*, Autophagy HCS inactive and bCat nuc transl -0.8.
`Cc1ccc(C)c(CN2CCC(n3nnc4cc(F)ccc43)CC2)c1` gave Dynein cargo inh -1.01, CHOP inh 75.0*, MT stabilizer 1.7, Lmaj promast 16.8, Autophagy HCS inactive and bCat nuc transl 1.6.
Screening Cc1cc(N2C(=O)C3CCCN3C2c2sccc2C)no1 (stereo unspecified) returned Dynein cargo inh -0.107, CHOP inh 12.9, MT stabilizer 7.2, Lmaj promast -4.9, Autophagy HCS inactive and bCat nuc transl 1.8.
CCC(=NC1CC1)c1c(O)n(C2CCCCC2)c(=O)[nH]c1=O was read as Dynein cargo inh -0.634, CHOP inh 39.8, MT stabilizer 3.9, Lmaj promast 5.7, Autophagy HCS inactive and bCat nuc transl -3.2.
For O=C1NC2NC(=O)N([N+](=O)[O-])C2N1 (stereo unspecified) the results were Dynein cargo inh -0.188, CHOP inh 5.7 and bCat nuc transl -0.7.
`CC(=Nc1ccc2c(c1)CCC2)c1c(O)n(-c2ccccc2)c(=O)[nH]c1=O` gave Dynein cargo inh 0.626, CHOP inh 32.0 and bCat nuc transl -6.0.
CN1C(=O)C(=Cc2c(OCc3cnc(Cl)s3)ccc3ccccc23)C(=O)N(C)C1=O was read as Dynein cargo inh -1.38, CHOP inh -22.3, MT stabilizer 10.8, Lmaj promast 89.2*, Autophagy HCS inactive and bCat nuc transl 6.1.
For CC(=Nc1ccc2c(c1)CCC2)c1c(O)n(C2CCCCC2)c(=O)[nH]c1=O the results were Dynein cargo inh -0.472, CHOP inh 87.1*, MT stabilizer 5.8, Lmaj promast 13.9, Autophagy HCS inactive and bCat nuc transl -5.7.
`Cc1ccsc1C(=O)C1CCCN(Cc2cccc(-n3cccn3)c2)C1` (stereo unspecified) gave Dynein cargo inh -1.49, CHOP inh 26.4, MT stabilizer 2.8, Lmaj promast 57.6*, Autophagy HCS inactive and bCat nuc transl -2.2.
For COc1cc2c(cc1OC)C(C(=O)NC(C)C)C1CCCCN1C2=O (stereo unspecified) the results were Dynein cargo inh -0.161, CHOP inh 19.0 and bCat nuc transl -1.7.
For Cc1nn(Cc2ccccc2)c(C)c1C(=O)NCc1ccccc1 the results were Dynein cargo inh 0.658, CHOP inh 31.5, MT stabilizer 1.9, Lmaj promast -2.1, Autophagy HCS inactive and bCat nuc transl 0.2.
